High-throughput results from PubChem.
KDM4C inh – KDM4C (human) demethylase inhibition. Q9H3R0. GST-KDM4C 2-372, H3K9me3 peptide, LANCE TR-FRET. inhibition, % at 12.5 µM. hit rate 0.15% among 96,000;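 active means mean replicate inhibition above about 25%, with at least 55% of replicates also reaching it, limit read from the data, passing the limit was not always enough; inconclusive means only one of those two conditions met; inactive means neither condition met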
Target sequence (Q9H3R0 2-372 limits assumed): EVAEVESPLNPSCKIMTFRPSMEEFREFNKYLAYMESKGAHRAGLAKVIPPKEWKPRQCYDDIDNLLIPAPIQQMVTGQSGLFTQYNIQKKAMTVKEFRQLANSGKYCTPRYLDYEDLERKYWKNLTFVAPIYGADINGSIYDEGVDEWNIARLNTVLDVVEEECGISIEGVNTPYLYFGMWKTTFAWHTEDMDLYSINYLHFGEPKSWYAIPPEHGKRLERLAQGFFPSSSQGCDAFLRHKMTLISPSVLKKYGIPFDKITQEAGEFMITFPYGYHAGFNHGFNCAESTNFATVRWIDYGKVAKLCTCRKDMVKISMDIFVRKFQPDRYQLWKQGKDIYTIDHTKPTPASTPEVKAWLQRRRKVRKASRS
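reagent = H3K9me3 peptide substrate, Fe(II), 2-oxoglutarate | system = GST-tagged GASC-1 (JMJD2C) catalytic fragment, aa 2-372 | amount = enzyme final amount 10 nM | read-out = Fall in 671/618 emission ratio as inhibition | medium = HEPES buffer, pH 7.5, plus ascorbate | schedule = 30 min reaction, 60 min detection, RT | measured by = LANCE TR-FRET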
IDH1 mut inh – IDH1 R132H (human) inhibition; hit rate 0.18% among 70,000; IDH1 R132H reductase, diaphorase/resazurin fluorescence, 60 min; AID 624101; inhibition, % at 10 µM; in the data active means inhibition above about 34%; inconclusive means no clear call, values can overlap the other calls; inactive means below about 11%
Target sequence (O75874 whole entry R132H): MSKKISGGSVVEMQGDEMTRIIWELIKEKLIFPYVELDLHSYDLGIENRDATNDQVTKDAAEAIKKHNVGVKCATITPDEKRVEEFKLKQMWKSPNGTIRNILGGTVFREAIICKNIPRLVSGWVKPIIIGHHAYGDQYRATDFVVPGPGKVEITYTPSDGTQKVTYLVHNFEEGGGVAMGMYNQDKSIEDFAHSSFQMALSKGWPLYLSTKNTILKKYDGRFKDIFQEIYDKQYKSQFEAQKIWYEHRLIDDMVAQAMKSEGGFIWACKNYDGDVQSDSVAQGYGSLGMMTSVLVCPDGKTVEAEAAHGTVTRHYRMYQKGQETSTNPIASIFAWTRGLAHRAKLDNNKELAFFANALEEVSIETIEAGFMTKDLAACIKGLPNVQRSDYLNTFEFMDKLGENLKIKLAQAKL
T cruzi growth-1 – blocks T. cruzi growth in NIH3T3 culture. T. cruzi beta-gal in NIH3T3, GalScreen luminescence, 90 h. inhibition, % at 8.34 µM. hit rate 5.9% among 77,000. AID 624255;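 active means mean inhibition above about 93%, with at least 55% of replicates each passing it, limit read from the data, passing the limit was not always enough; inconclusive means only one of those two conditions holds; inactive means neither condition holds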
Pf Dd2 growth – blocks growth of Plasmodium falciparum Dd2 parasites. activity change, % at 10 µM. hit rate 2.3% among 94,000. P. falciparum Dd2 growth, SYBR Green, 72 h; stronger effect = lower value; in the data active means activity change below about -80%; inconclusive means no clear call, values can overlap the other calls
T cruzi growth-2 – inhibitors of T. cruzi proliferation. shares compounds with T cruzi growth-1. T. cruzi beta-gal in NIH3T3, GalScreen luminescence, 90 h. inhibition, % at 8.35 µM. hit rate 72% among 5,600. AID 651739;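 active means mean replicate inhibition above about 95% and at least 55% of replicates individually reaching it, limit read from the data; inconclusive means only one of the two criteria is met; inactive means neither criterion is met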
T cruzi growth-3 – blocks T. cruzi growth in NIH3T3 host cells; shares compounds with T cruzi growth-1; T. cruzi beta-gal in NIH3T3, GalScreen luminescence, 90 h; inhibition, % at 2.09 µM; hit rate 21% among 5,600; AID 651740;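 active means mean inhibition above about 95%, with at least 55% of replicates also reaching it, limit read from the data; inconclusive means meets just one of the two conditions; inactive means meets neither condition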
3T3 cytotox – kills mouse NIH/3T3 fibroblasts; shares compounds with T cruzi growth-1; NIH/3T3 viability, CellTiter-Glo ATP luminescence, 90 h; cytotoxicity (signal decrease), % at 8.35 µM; hit rate 14% among 5,600; AID 651742;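 active means mean signal decrease across replicates above about 35% based on untreated-well scatter, with enough replicates individually passing, limit read from the data; inconclusive means no rule stated though some were filed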
NIH3T3 tox 2 – kills mouse NIH/3T3 fibroblasts. shares compounds with T cruzi growth-1. NIH/3T3 viability, CellTiter-Glo ATP luminescence, 90 h. inhibition, % at 24.9 µM. hit rate 56% among 5,600;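 active means mean loss of cell viability signal at or above a set limit, and enough replicates individually reaching it; inconclusive means meets only the mean limit or only the replicate share; inactive means meets neither condition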
Of the large screens only hits and unclear results are named; the others gave an inactive call (follow-up assays come after a bar, where shown). The list is not random: actives were taken first. Their share in the collection is about 5.9%.

C[C@H]1CN([C@@H](C)CO)C(=O)c2ccccc2-c2ccccc2CO[C@@H]1CN(C)C(=O)Nc1ccnc(N2CCOCC2)c1	T cruzi growth-1 108 | T cruzi growth-2 101 | T cruzi growth-3 inconclusive | 3T3 cytotox inactive | NIH3T3 tox 2 inactive
C[C@@H]1CN([C@H](C)CO)C(=O)c2c(c3ccccc3n2C)-c2ccccc2CO[C@H]1CN(C)S(=O)(=O)c1ccsc1	T cruzi growth-1 107, Pf Dd2 growth -86 | T cruzi growth-2 105 | T cruzi growth-3 inactive | 3T3 cytotox inactive | NIH3T3 tox 2 inactive
Cc1ccc(C)c(OCC(=O)Nc2cccc(-c3nnc(-c4ccco4)o3)c2)c1	none (no result: KDM4C inh, T cruzi growth-1, Pf Dd2 growth)
C[C@H]1CN([C@@H](C)CO)S(=O)(=O)c2ccc(-c3ccncc3)cc2O[C@@H]1CN(C)Cc1cncnc1	T cruzi growth-1 108.2 | T cruzi growth-2 102.9 | T cruzi growth-3 inactive | 3T3 cytotox inactive | NIH3T3 tox 2 inactive
N#Cc1cccc(-c2ccc3c(c2)[C@@H]2[C@@H](CCN2Cc2cncnc2)[C@H](CO)N3)c1	T cruzi growth-1 112.0 (no result: IDH1 mut inh) | T cruzi growth-2 114.7 | T cruzi growth-3 inactive | 3T3 cytotox inactive | NIH3T3 tox 2 39.5
COc1ccccc1C#Cc1ccc2c(c1)O[C@H](CN(C)Cc1ccccc1)[C@@H](C)CN([C@H](C)CO)S2(=O)=O	T cruzi growth-1 113.6 | T cruzi growth-2 98.9 | T cruzi growth-3 112.3 | 3T3 cytotox inactive | NIH3T3 tox 2 inactive
C[C@@H]1CN([C@@H](C)CO)S(=O)(=O)c2ccc(-c3ccncc3)cc2O[C@H]1CN(C)Cc1cncnc1	T cruzi growth-1 107.8 | T cruzi growth-2 103.6 | T cruzi growth-3 104.2 | 3T3 cytotox inactive | NIH3T3 tox 2 44.8
C[C@@H]1CCCCO[C@@H](CN(C)Cc2ccc(C(F)(F)F)cc2)[C@@H](C)CN([C@@H](C)CO)C(=O)c2cc(NS(=O)(=O)c3cccs3)ccc2O1	none
CC12CCC3c4ccc(O)cc4CC(CCCCCCCCCS(=O)CCCC(F)(F)C(F)(F)F)C3C1CCC2O (stereo not given)	none (no result: KDM4C inh, T cruzi growth-1, Pf Dd2 growth)
C[C@@H]1CCCCO[C@@H](CN(C)S(=O)(=O)c2ccc(F)cc2)[C@H](C)CN([C@H](C)CO)C(=O)c2cc(NC(=O)Nc3ccc(F)cc3)ccc2O1	T cruzi growth-1 100.0, Pf Dd2 growth -81.6 (no result: IDH1 mut inh) | T cruzi growth-2 104.1 | T cruzi growth-3 inactive | 3T3 cytotox inactive | NIH3T3 tox 2 inactive
C[C@H](CO)N1C[C@H](C)[C@@H](CN(C)Cc2ccccc2)Oc2ccc(NC(=O)Nc3cccc4ccccc34)cc2CC1=O	none
O=C(c1ccc(F)cc1)N1CC[C@@H]2[C@H](CO)Nc3ccc(-c4ccccc4F)cc3[C@@H]21	T cruzi growth-1 inconclusive (no result: IDH1 mut inh) | T cruzi growth-2 97.5 | T cruzi growth-3 inactive | 3T3 cytotox inactive | NIH3T3 tox 2 84.9
CN(CC(=O)Nc1cc(Cl)ccc1O)S(=O)(=O)c1ccc(Cl)cc1	none (no result: KDM4C inh, T cruzi growth-1, Pf Dd2 growth)
O=C(C[C@@H]1CC[C@@H]2[C@H](COC[C@H](O)CN2C(=O)Nc2ccc(Cl)cc2)O1)NCCc1ccncc1	T cruzi growth-1 99 (no result: IDH1 mut inh) | T cruzi growth-2 99 | T cruzi growth-3 inactive | 3T3 cytotox inactive | NIH3T3 tox 2 inactive
Cc1ccc(S(=O)(=O)N(C)C[C@@H]2OCCCC[C@@H](C)Oc3ccc(NC(=O)NC4CCCCC4)cc3C(=O)N([C@H](C)CO)C[C@H]2C)cc1	T cruzi growth-1 98.8, Pf Dd2 growth -81.2 | T cruzi growth-2 108.9 | T cruzi growth-3 inactive | 3T3 cytotox inactive | NIH3T3 tox 2 inactive
Cc1ccc(S(=O)(=O)Nc2ccc3c(c2)C(=O)N([C@H](C)CO)C[C@H](C)[C@H](CN(C)Cc2ccc(C(F)(F)F)cc2)O3)cc1	T cruzi growth-1 97 | T cruzi growth-2 98 | T cruzi growth-3 inactive | 3T3 cytotox inactive | NIH3T3 tox 2 103
CNC(=O)CN(c1ccc(C)cc1)S(=O)(=O)c1ccccc1	none (no result: KDM4C inh, T cruzi growth-1, Pf Dd2 growth)
COc1cc(NC(=O)COc2ccc(C(C)C)cc2)ccc1-c1cc2ccccc2oc1=O	none (no result: KDM4C inh, T cruzi growth-1, Pf Dd2 growth)
CC(=O)C1=C(c2ccccc2)NC(=S)NC1c1cc(Cl)ccc1OCC(=O)O (stereo not given)	none (no result: KDM4C inh, T cruzi growth-1, Pf Dd2 growth)
C[C@H](CO)N1C[C@H](C)[C@@H](CN(C)CC2CCCC2)Oc2ncc(C#CCc3ccccc3)cc2C1=O	T cruzi growth-1 96.9, Pf Dd2 growth -87.2 | T cruzi growth-2 101.5 | T cruzi growth-3 105.9 | 3T3 cytotox inconclusive | NIH3T3 tox 2 104.2
CC(C)NC(=O)Nc1ccc2c(c1)C(=O)N([C@H](C)CO)C[C@@H](C)[C@@H](CN(C)S(=O)(=O)c1ccc(Cl)cc1)OCCCC[C@@H](C)O2	T cruzi growth-1 98.0 | T cruzi growth-2 96.0 | T cruzi growth-3 inactive | 3T3 cytotox inactive | NIH3T3 tox 2 24.0
Cc1noc(C)c1S(=O)(=O)N(C)C[C@H]1OCCCC[C@H](C)Oc2ccc(NC(=O)Nc3ccc(C(F)(F)F)cc3)cc2C(=O)N([C@@H](C)CO)C[C@@H]1C	T cruzi growth-1 88.9, Pf Dd2 growth -83.3
O=C(Nc1ccc(F)cc1)N1CCCCN2[C@@H](CO)[C@@H](c3ccc(-c4ccccc4F)cc3)[C@@H]2C1	T cruzi growth-1 103 (no result: KDM4C inh, IDH1 mut inh) | T cruzi growth-2 inactive | T cruzi growth-3 106 | 3T3 cytotox 106 | NIH3T3 tox 2 104
C[C@H](CO)N1C[C@H](C)[C@H](CN(C)C(=O)Nc2cccc(C(F)(F)F)c2)OCc2ccccc2-c2ccccc2C1=O	none
C[C@H](CO)N1C[C@H](C)[C@@H](CN(C)C(=O)Nc2ccccc2)OCc2ccccc2-c2c(n(C)c3ccccc23)C1=O	none (no result: IDH1 mut inh)
C[C@H](CO)N1C[C@H](C)[C@H](CN(C)S(=O)(=O)c2ccc(F)cc2)OCCCC[C@H](C)Oc2ccc(NC(=O)Nc3ccc4c(c3)OCO4)cc2C1=O	T cruzi growth-1 105.6 | T cruzi growth-2 109.4 | T cruzi growth-3 inactive | 3T3 cytotox inactive | NIH3T3 tox 2 inactive
CC(=O)Nc1ccc(C(=O)CSc2nc3ccccc3n2C)cc1	none (no result: KDM4C inh, T cruzi growth-1, Pf Dd2 growth)
C[C@H]1CN([C@@H](C)CO)C(=O)c2cc(C#CCc3ccccc3)cnc2O[C@@H]1CN(C)C(=O)C1CCCCC1	T cruzi growth-1 inconclusive, Pf Dd2 growth -83.3 (no result: IDH1 mut inh) | T cruzi growth-2 96.4 | T cruzi growth-3 inactive | 3T3 cytotox inactive | NIH3T3 tox 2 96.7
O=C(CSc1nnc(-c2ccc([N+](=O)[O-])cc2)n1-c1ccccc1)Nc1ccccc1Cl	none (no result: KDM4C inh, T cruzi growth-1, Pf Dd2 growth)
O=C(C[C@@H]1CC[C@H]2[C@@H](COC[C@@H](O)CN2C(=O)Nc2ccc(Cl)cc2)O1)NCCc1ccncc1	none (no result: IDH1 mut inh)
COc1ccc(C)cc1NC(=O)C(C)NS(=O)(=O)c1ccc(C)cc1 (stereo not given)	none (no result: KDM4C inh, T cruzi growth-1, Pf Dd2 growth)
COc1ccccc1CNC(=O)C[C@@H]1CC[C@@H]2[C@H](COC[C@H](O)CN2Cc2ccccc2)O1	none (no result: IDH1 mut inh, T cruzi growth-1)
